This passage reports LD20, ILS and Optimal dose results from ChEMBL document CHEMBL1124897, “(1-Pyrenylmethyl)amino alcohols, a new class of antitumor DNA intercalators. Discovery and initial amine side chain structure-activity studies” (1990).

Activity calls are given as the source filed them. No cut-off for these calls is given here.

Assay [1] concerns P388. As to the kind of experiment: In vivo antitumor activity against murine lymphocytic leukemia P388 measured as lethal dose […]. More on the design: unit: mg/kg. Type of assay: functional, Mus musculus. The method in brief:
(§1)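 Male CD2-F1 mice (20 ± 3 g) implanted ip with 1 × 10^6 viable P388 cells on day 0. Drug given ip as aqueous suspension or solution in 0.9% NaCl or 5% dextrose on days 1, 5 and 9, dosed per body weight in mg/kg. Several dose levels bracketing the LD20 were tested, six mice per dose. Deaths before the control median day of death were counted as drug toxicity.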

The subject of assay [2] is P388. In words: In vivo antitumor activity against murine lymphocytic leukemia P388, measured as percent increase in life span. Type of assay: functional, organism-based. The following applies: Mus musculus. The method in brief:
(§2)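 Male CD2-F1 mice (20 ± 3 g) implanted ip with 1 × 10^6 viable P388 cells on day 0. Compound given ip as aqueous suspension or solution in 0.9% NaCl or 5% dextrose on days 1, 5 and 9, dosed per mg/kg body weight. Several doses bracketing LD20 were tested, six mice per dose. %ILS was calculated from median day of death of treated versus control mice. Values are optimal from at least two experiments.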

Assay [3] deals with P388. As to the kind of experiment: In vivo antitumor activity against murine lymphocytic leukemia P388 measured as optimal dose which is the highest nontoxic dose. Type of assay: functional, Mus musculus.
Assay [4] relates to P388. As to the kind of experiment: In vivo antitumor activity against murine lymphocytic leukemia P388 measured as percent increase in life span. Type of assay: functional, Mus musculus. Put shortly:
as §1

The subject of assay [5] is P388. In words: In vivo antitumor activity against murine lymphocytic leukemia P388 measured as optimal dose. It is filed as functional, Mus musculus. The method in brief: as §2

In assay [1], `Cl.OCCNCCNCc1ccc2ccc3cccc4ccc1c2c34` gave an LD20 of 200. Further, in assay [2], the ILS result was “inactive”. The Optimal dose in assay [3] is 134 mg/kg.

`COCCNCc1ccc2ccc3cccc4ccc1c2c34.Cl` had an LD20 in assay [1] of 200. Further, in assay [2], the ILS entry is “inactive”. For the same compound, in assay [3], the Optimal dose was found to be 133 mg/kg.

For the compound `Cl.c1ccc(CCCCNCc2ccc3ccc4cccc5ccc2c3c45)cc1`, the LD20 in assay [1] was determined as 130. For the same compound, the ILS entry in assay [2] was “inactive”. Moreover, the Optimal dose in assay [3] was 88 mg/kg.

`Cl.OCC(NCc1ccc2ccc3cccc4ccc1c2c34)c1ccccc1` (stereo unspecified) showed an LD20 in assay [1] of 675. For the same compound, in assay [2], the ILS entry was “inactive”. The compound further registered an Optimal dose in assay [3] of 675 mg/kg.

`CCCNCc1ccc2ccc3cccc4ccc1c2c34.Cl`: the LD20 in assay [1] was determined as 150. The ILS entry in assay [2] was “inactive”. Besides, in assay [3], the Optimal dose is 225 mg/kg.

For `CCN(CC)CCCC(C)NCc1ccc2ccc3cccc4ccc1c2c34.Cl` (stereo unspecified), the LD20 in assay [1] was 100. Besides, the ILS entry in assay [2] is “inactive”. For the same compound, in assay [3], the Optimal dose turned out to be 150 mg/kg.

Compound `CC(O)CNCc1ccc2ccc3cccc4ccc1c2c34.Cl` (stereo unspecified) displayed an ILS in assay [4] of 28%. For the same compound, in assay [1], the LD20 turned out to be 600. This compound also registered an Optimal dose in assay [5] of 300 mg/kg.

On to `CC(C)(O)CNCc1ccc2ccc3cccc4ccc1c2c34.Cl`, for which, in assay [1], the LD20 came to 220. The ILS result in assay [2] is “inactive”. This compound also showed an Optimal dose in assay [5] of 330 mg/kg.

`CCC(COC(C)=O)(COC(C)=O)NCc1ccc2ccc3cccc4ccc1c2c34` returned an ILS in assay [4] of 40%. For the same compound, in assay [1], the LD20 came to 675. The Optimal dose in assay [3] is 303 mg/kg.

For `CCC(C)C(CO)NCc1ccc2ccc3cccc4ccc1c2c34.Cl` (stereo unspecified), the LD20 in assay [1] came to 675. The ILS result in assay [2] was “inactive”. Further, in assay [3], the Optimal dose came out at 675 mg/kg.

Regarding `Cl.OCCN(CCO)CCCNCc1ccc2ccc3cccc4ccc1c2c34`, the LD20 in assay [1] is reported as 96. In addition, the ILS result in assay [2] was “inactive”. Moreover, the Optimal dose in assay [3] turned out to be 64 mg/kg.

`CN(CCCN)CCCNCc1ccc2ccc3cccc4ccc1c2c34.Cl` registered an ILS in assay [4] of 20%. The LD20 in assay [1] came out at 23. Besides, in assay [5], the Optimal dose worked out at 23 mg/kg.

`CC(O)C(C)(CO)NCc1ccc2ccc3cccc4ccc1c2c34.Cl` (stereo unspecified): the ILS in assay [4] was determined as 77%. In addition, the LD20 in assay [1] came out at 125. The Optimal dose in assay [5] amounted to 125 mg/kg.

Compound `Cl.OCC(NCc1ccc2ccc3cccc4ccc1c2c34)C(O)c1ccccc1` (stereo unspecified) returned an LD20 in assay [1] of 675. In addition, the ILS result in assay [2] is “inactive”. Moreover, in assay [3], the Optimal dose amounted to 1013 mg/kg.

As to `Cl.NCc1ccc2ccc3cccc4ccc1c2c34`, in assay [1], the LD20 is reported as 130. In addition, the ILS entry in assay [2] was “inactive”. For the same compound, the Optimal dose in assay [3] worked out at 194 mg/kg.

`CCC(CO)(CO)NCc1ccc2ccc3cccc4ccc1c2c34.Cl` had an ILS in assay [4] of 140%. Also, in assay [1], the LD20 stood at 340. This compound returned an Optimal dose in assay [5] of 303 mg/kg.

Compound `CC(NCc1ccc2ccc3cccc4ccc1c2c34)C(O)c1ccccc1.Cl` (stereo unspecified) yielded an LD20 in assay [1] of 450. Besides, the ILS entry in assay [2] is “inactive”. Also, the Optimal dose in assay [3] turned out to be 675 mg/kg.

As to `C=CCNCc1ccc2ccc3cccc4ccc1c2c34.Cl`, the LD20 in assay [1] turned out to be 369. The ILS result in assay [2] is “inactive”. The Optimal dose in assay [3] amounted to 550 mg/kg.

Compound `CC(O)CNCCNCc1ccc2ccc3cccc4ccc1c2c34.Cl` (stereo unspecified) registered an LD20 in assay [1] of 150. For the same compound, the ILS entry in assay [2] was “inactive”. This compound also showed an Optimal dose in assay [3] of 150 mg/kg.

Take `Cl.NCCCCNCc1ccc2ccc3cccc4ccc1c2c34`: in assay [1], the LD20 was found to be 28. Further, the ILS entry in assay [2] was “inactive”. In assay [3], this compound showed an Optimal dose of 19 mg/kg.

The compound `Cl.Clc1ccc(CNCc2ccc3ccc4cccc5ccc2c3c45)cc1Cl` gave an LD20 in assay [1] of 400. Also, in assay [2], the ILS entry was “inactive”. The compound also showed an Optimal dose in assay [3] of 900 mg/kg.

Regarding `Cl.NCCCN1CCN(CCCNCc2ccc3ccc4cccc5ccc2c3c45)CC1`, the LD20 in assay [1] is 37. In assay [3], this compound had an Optimal dose of 37 mg/kg.

`CC(C)(CO)CCCNCc1ccc2ccc3cccc4ccc1c2c34.Cl`: the LD20 in assay [1] is recorded as 215. Besides, in assay [2], the ILS result was “inactive”. In addition, the Optimal dose in assay [3] stood at 215 mg/kg.

In turn, `CCN(CC)Cc1ccc2ccc3cccc4ccc1c2c34.Cl` showed an LD20 in assay [1] of 452. In assay [2], the ILS entry is “inactive”. In assay [3], this compound came in with an Optimal dose of 452 mg/kg.

`CC1(NCc2ccc3ccc4cccc5ccc2c3c45)COC(C)(C)OC1.Cl` registered an LD20 in assay [1] of 675. For the same compound, the ILS entry in assay [2] was “inactive”. The compound also displayed an Optimal dose in assay [3] of 675 mg/kg.

The compound `Cl.c1cc2ccc3ccc(CNCCCNC4CCCCC4)c4ccc(c1)c2c34` came in with an LD20 in assay [1] of 134. Moreover, the ILS entry in assay [2] is “inactive”. For the same compound, the Optimal dose in assay [3] worked out at 200 mg/kg.

In assay [1], `CN(C)CCCNCc1ccc2ccc3cccc4ccc1c2c34.Cl` registered an LD20 of 85. Besides, the ILS result in assay [2] was “inactive”. For the same compound, the Optimal dose in assay [3] came to 127 mg/kg.

In the case of `CCC(O)CNCc1ccc2ccc3cccc4ccc1c2c34.Cl` (stereo unspecified), the LD20 in assay [1] is recorded as 225. For the same compound, the ILS result in assay [2] is “inactive”. The compound further came in with an Optimal dose in assay [3] of 225 mg/kg.

On to `Cl.c1ccc(CNCc2ccc3ccc4cccc5ccc2c3c45)cc1`, for which the LD20 in assay [1] worked out at 600. Moreover, the ILS entry in assay [2] was “inactive”. Moreover, the Optimal dose in assay [3] came out at 900 mg/kg.

As to `Cl.c1ccc(CCCNCc2ccc3ccc4cccc5ccc2c3c45)cc1`, the LD20 in assay [1] is recorded as 300. Moreover, the ILS entry in assay [2] was “inactive”. The Optimal dose in assay [3] amounted to 300 mg/kg.

For `Cl.c1ccc(CCNCc2ccc3ccc4cccc5ccc2c3c45)cc1`, the LD20 in assay [1] is listed as 335. The ILS result in assay [2] was “inactive”. In addition, the Optimal dose in assay [3] was found to be 335 mg/kg.

`Cl.OCCCCCNCc1ccc2ccc3cccc4ccc1c2c34` gave an LD20 in assay [1] of 196. Also, the ILS entry in assay [2] was “inactive”. The compound further registered an Optimal dose in assay [3] of 131 mg/kg.

Regarding `Cl.OC(CNCc1ccc2ccc3cccc4ccc1c2c34)c1ccccc1` (stereo unspecified), the LD20 in assay [1] is reported as 450. In assay [2], the ILS entry is “inactive”. Moreover, the Optimal dose in assay [3] turned out to be 450 mg/kg.

In turn, `CN(CCO)Cc1ccc2ccc3cccc4ccc1c2c34.Cl` came in with an LD20 in assay [1] of 366. Further, in assay [2], the ILS entry is “inactive”. The same compound yielded an Optimal dose in assay [3] of 365 mg/kg.

In assay [1], `Cl.c1ccc(NCCNCc2ccc3ccc4cccc5ccc2c3c45)cc1` came in with an LD20 of 300. Also, the ILS result in assay [2] was “inactive”. For the same compound, in assay [3], the Optimal dose was found to be 200 mg/kg.

Compound `CCCCCC(CO)(CO)NCc1ccc2ccc3cccc4ccc1c2c34.Cl` returned an LD20 in assay [1] of 675. The ILS entry in assay [2] was “inactive”. Further, the Optimal dose in assay [3] was 675 mg/kg.

The compound `CCN(CC)CCNCc1ccc2ccc3cccc4ccc1c2c34.Cl` had an LD20 in assay [1] of 120. The ILS result in assay [2] is “inactive”. The same compound displayed an Optimal dose in assay [3] of 180 mg/kg.

The compound `CC(O)CCNCc1ccc2ccc3cccc4ccc1c2c34.Cl` (stereo unspecified) registered an LD20 in assay [1] of 168. The ILS result in assay [2] was “inactive”. Besides, the Optimal dose in assay [3] came to 168 mg/kg.

In assay [1], `Cl.OCCCCNCc1ccc2ccc3cccc4ccc1c2c34` returned an LD20 of 208. For the same compound, the ILS entry in assay [2] is “inactive”. The Optimal dose in assay [3] was 139 mg/kg.

For `CC(C)CC(CO)NCc1ccc2ccc3cccc4ccc1c2c34.Cl` (stereo unspecified), in assay [1], the LD20 came out at 675. Besides, in assay [2], the ILS entry is “inactive”. In assay [3], this compound registered an Optimal dose of 1012 mg/kg.

In assay [1], `CC(C)OCCCNCc1ccc2ccc3cccc4ccc1c2c34.Cl` showed an LD20 of 180. The ILS result in assay [2] is “inactive”. The compound also yielded an Optimal dose in assay [3] of 120 mg/kg.

For `Cl.OCCCNCc1ccc2ccc3cccc4ccc1c2c34`, the ILS in assay [4] stood at 20%. Moreover, in assay [1], the LD20 was 120. This compound returned an Optimal dose in assay [3] of 120 mg/kg.

`CC1(C)OC[C@@H](O)[C@H](NCc2ccc3ccc4cccc5ccc2c3c45)CO1` displayed an LD20 in assay [1] of 675. Moreover, the ILS entry in assay [2] is “inactive”. In assay [3], this compound gave an Optimal dose of 1013 mg/kg.

With `CC(=O)OCC(C)(COC(C)=O)NCc1ccc2ccc3cccc4ccc1c2c34`, the ILS in assay [4] was determined as 65%. Further, the LD20 in assay [1] amounted to 300. For the same compound, the Optimal dose in assay [3] is 300 mg/kg.

In the case of `Cl.NCCCCCNCc1ccc2ccc3cccc4ccc1c2c34`, in assay [1], the LD20 was 20. In addition, in assay [2], the ILS entry is “inactive”. Besides, the Optimal dose in assay [3] was determined as 116 mg/kg.

The compound `Cl.N#CCCNCc1ccc2ccc3cccc4ccc1c2c34` registered an LD20 in assay [1] of 300. Besides, the ILS entry in assay [2] was “inactive”. Also, the Optimal dose in assay [3] came to 300 mg/kg.

In assay [1], `Cl.OCCN(CCO)Cc1ccc2ccc3cccc4ccc1c2c34` yielded an LD20 of 225. Moreover, the ILS entry in assay [2] was “inactive”. The compound also gave an Optimal dose in assay [3] of 225 mg/kg.

In turn, `NCCCCCCNCc1ccc2ccc3cccc4ccc1c2c34` yielded an LD20 in assay [1] of 75. Moreover, the ILS entry in assay [2] was “inactive”. For the same compound, in assay [3], the Optimal dose came to 75 mg/kg.

Compound `CC(CO)(CO)NCCCc1ccc2ccc3cccc4ccc1c2c34.Cl` yielded an LD20 in assay [1] of 67.5. In assay [2], the ILS entry was “inactive”. For the same compound, in assay [3], the Optimal dose amounted to 100 mg/kg.
